Test results from ChEMBL document CHEMBL2057189, “Functional characterization of recombinant hyoscyamine 6β-hydroxylase from Atropa belladonna” (Bioorg Med Chem, 2012).
Calls of active or inactive are those of the source. The rule behind the calls is not given here.

Legend:
Atropa belladonna [1] = experiment: Activity at Atropa belladonna recombinant hycosamine 6beta-hydroxylase expressed in Escherichia coli assessed as hydroxylated product formation at 0.2 mM after 1 hr by ESI-MS analysis
How it was run: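 Ni-NTA-purified His-tagged AbH6H, E. coli-expressed. Analogue at 0.2 mM final replaced (−)-hyoscyamine in 50 mM Tris/HCl pH 7.6 with 0.4 mM FeSO4, 4 mM sodium ascorbate, 1 mM 2-oxoglutaric acid and 2 mg/mL catalase at 34 °C. The reaction was quenched with saturated Na2CO3 (pH ~9.5) and extracted with EtOAc. Conversion to products was checked by ESI-MS.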

Atropa belladonna [2] = experiment: Activity at Atropa belladonna recombinant hycosamine 6beta-hydroxylase epoxidase activity expressed in Escherichia coli assessed as scopolamine formation at 0.2 mM after 1 hr by ESI-MS analysis
How it was run: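 C-terminally His6-tagged A. belladonna H6H expressed in E. coli JM109 and Ni-NTA purified. Substrate (0.2 mM final) incubated at 34 °C in 50 mM Tris/HCl pH 7.6 with 0.4 mM FeSO4, 4 mM sodium ascorbate, 1 mM 2-oxoglutarate and 2 mg/mL catalase. Quenched with saturated Na2CO3 to pH ~9.5 and extracted with EtOAc. Products detected by ESI-MS.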

Atropa belladonna [3] = experiment: Inhibition of Atropa belladonna recombinant hycosamine 6beta-hydroxylase expressed in Escherichia coli using hyoscyamine as substrate assessed as inhibition of hydroxylated product formation at 0.1 mM after 1 hr by HPLC analysis
How it was run: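 Purified AbH6H was assayed in 50 mM Tris/HCl pH 7.6 with 0.4 mM FeSO4, 4 mM ascorbate, 1 mM 2-oxoglutarate, 2 mg/mL catalase and 0.2 mM (−)-hyoscyamine, plus 0.1 mM analogue, at 34 °C. After Na2CO3 quench and EtOAc extraction, 6β-hydroxyhyoscyamine was quantified by C18 HPLC (UV 210 nm, water/H3PO4–MeOH gradient). Inhibition was scored as reduced product formation.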

Structure (SMILES) | Activity (Atropa belladonna [1]) | Activity (Atropa belladonna [2]) | inhibition (Atropa belladonna [3])
CN1[C@@H]2C=C[C@H]1C[C@@H](OC(=O)[C@H](CO)c1ccccc1)C2 | Active | Active | –
O=C(Cc1ccccc1)O[C@@H]1CC2CC[C@H](C1)O2 (single isomer, unassigned) | inactive | – | inactive
CN1C2CC[C@@H]1C[C@H](OC(=O)CCc1ccccc1)C2 (single isomer, unassigned) | inactive | – | inactive
C[N+]1(C)C2C[C@H](OC(=O)[C@H](CO)c3ccccc3)C[C@@H]1[C@H]1OC21 (single isomer, unassigned) | inactive | – | 7%
CN1C2CC[C@@H]1C[C@H](OC(=O)c1ccccc1)C2 (single isomer, unassigned) | Active | – | –
CN1CCC(OC(=O)Cc2ccccc2)CC1 | inactive | – | inactive
CN(C)c1ccc(CC(=O)O[C@H]2C[C@H]3CC[C@@H](C2)N3C)cc1 | Active | – | –
